ChEMBL document CHEMBL1132220 (J Med Chem, 1999)
Bridge positions count the residues as written; N and C are the ends. Square brackets hold non-standard residues; d marks the D form. Peptide text beside a SMILES is read from it. Phe(4-F) = N[C@@H](Cc1ccc(F)cc1)C(=O)O; 2Nal = N[C@@H](Cc1ccc2ccccc2c1)C(=O)O; 3Pal = N[C@@H](Cc1cccnc1)C(=O)O; Tle = CC(C)(C)[C@H](N)C(=O)O

Key:
[1] = target: Somatostatin receptor type 3 (Homo sapiens, UniProt P32745); assay: The compound was tested for binding affinity against human Somatostatin receptor type 3
How it was run: (§1)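 CHO-K1 cells stably transfected (calcium phosphate) with cloned human sst3 or sst4. Membranes made in ice-cold 50 mM Tris-HCl, resuspended in 10 mM Tris-HCl, then incubated 30 min at 37 °C with 0.05 nM [125I]Tyr11-SRIF in HEPES pH 7.4 with BSA, MgCl2 and protease inhibitors. Filtered on GF/C; nonspecific binding with 1.0 µM SRIF. Mean ± SEM, or one experiment.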

[2] = target: Somatostatin receptor type 4 (Homo sapiens, UniProt P31391); assay: The compound was tested for binding affinity against human Somatostatin receptor type 4; how it was run: as §1
[3] = target: Somatostatin receptor type 1 (Homo sapiens, UniProt P30872); assay: The compound was tested for binding affinity against human Somatostatin receptor type 1
How it was run: (§2)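 Membranes from CHO-K1 cells transfected with the cloned human receptor. Terminated by filtration on PEI-soaked GF/C filters. Nonspecific binding defined with 1.0 μM SRIF. Mean ± SEM; single values are from one experiment.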

[4] = target: Somatostatin receptor type 2 (Homo sapiens, UniProt P30874); assay: The compound was tested for binding affinity against human Somatostatin receptor type 2
How it was run: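 Membranes from CHO-K1 cells transfected with the cloned human sst2. Incubated 30 min at 37 °C with 0.05 nM [125I]MK-678 in HEPES pH 7.4 with BSA, MgCl2, Trasylol, bacitracin and PMSF. Filtration on PEI-soaked GF/C filters. Nonspecific binding defined with 1.0 μM SRIF. Mean ± SEM; single values are from one experiment.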

[5] = target: Somatostatin receptor type 5 (Homo sapiens, UniProt P35346); assay: The compound was tested for binding affinity against human Somatostatin receptor type 5; how it was run: as §2
Chain of Somatostatin receptor type 5 (P35346 whole entry): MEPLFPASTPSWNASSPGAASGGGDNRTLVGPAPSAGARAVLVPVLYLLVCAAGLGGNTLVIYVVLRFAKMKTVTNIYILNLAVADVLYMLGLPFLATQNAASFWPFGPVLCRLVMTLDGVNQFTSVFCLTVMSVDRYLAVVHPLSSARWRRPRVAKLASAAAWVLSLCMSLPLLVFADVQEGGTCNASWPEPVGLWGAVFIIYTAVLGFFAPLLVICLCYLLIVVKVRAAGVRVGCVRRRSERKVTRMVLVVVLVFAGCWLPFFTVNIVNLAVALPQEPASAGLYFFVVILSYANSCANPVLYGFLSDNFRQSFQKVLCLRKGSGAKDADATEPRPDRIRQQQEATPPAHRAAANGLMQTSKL

Chain of Somatostatin receptor type 2 (P30874 whole entry): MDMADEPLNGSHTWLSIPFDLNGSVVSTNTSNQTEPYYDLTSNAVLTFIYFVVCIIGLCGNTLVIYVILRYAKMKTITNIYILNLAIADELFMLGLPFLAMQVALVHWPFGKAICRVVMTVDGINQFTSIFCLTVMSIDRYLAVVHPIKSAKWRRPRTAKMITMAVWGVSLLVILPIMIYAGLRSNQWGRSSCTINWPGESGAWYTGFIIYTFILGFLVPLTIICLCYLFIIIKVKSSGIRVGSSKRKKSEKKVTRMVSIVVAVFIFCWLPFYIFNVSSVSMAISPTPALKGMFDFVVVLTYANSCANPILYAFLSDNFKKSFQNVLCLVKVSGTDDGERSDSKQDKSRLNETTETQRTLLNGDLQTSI
Chain of Somatostatin receptor type 1 (P30872 whole entry): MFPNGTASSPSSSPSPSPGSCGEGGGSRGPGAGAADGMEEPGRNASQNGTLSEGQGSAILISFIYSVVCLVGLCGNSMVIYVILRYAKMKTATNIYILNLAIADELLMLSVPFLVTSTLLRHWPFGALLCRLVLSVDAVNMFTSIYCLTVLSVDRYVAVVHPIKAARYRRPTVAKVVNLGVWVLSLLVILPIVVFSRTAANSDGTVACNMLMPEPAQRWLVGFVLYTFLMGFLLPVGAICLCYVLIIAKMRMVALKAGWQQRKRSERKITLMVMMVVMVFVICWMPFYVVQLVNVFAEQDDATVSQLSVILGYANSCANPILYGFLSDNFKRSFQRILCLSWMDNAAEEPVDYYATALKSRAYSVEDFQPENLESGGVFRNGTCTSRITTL
Chain of Somatostatin receptor type 3 (P32745 whole entry): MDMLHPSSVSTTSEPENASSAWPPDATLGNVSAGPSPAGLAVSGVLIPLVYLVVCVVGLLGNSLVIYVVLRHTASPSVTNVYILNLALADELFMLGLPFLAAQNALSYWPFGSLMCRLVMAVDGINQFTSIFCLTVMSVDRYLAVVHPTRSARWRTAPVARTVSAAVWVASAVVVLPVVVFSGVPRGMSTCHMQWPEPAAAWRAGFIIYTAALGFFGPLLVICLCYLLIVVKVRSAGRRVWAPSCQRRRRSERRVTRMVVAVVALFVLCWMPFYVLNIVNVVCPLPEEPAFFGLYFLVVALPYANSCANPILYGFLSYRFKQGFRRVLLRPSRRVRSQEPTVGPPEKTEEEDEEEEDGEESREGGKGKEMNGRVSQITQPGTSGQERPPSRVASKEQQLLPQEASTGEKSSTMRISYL
Chain of Somatostatin receptor type 4 (P31391 whole entry): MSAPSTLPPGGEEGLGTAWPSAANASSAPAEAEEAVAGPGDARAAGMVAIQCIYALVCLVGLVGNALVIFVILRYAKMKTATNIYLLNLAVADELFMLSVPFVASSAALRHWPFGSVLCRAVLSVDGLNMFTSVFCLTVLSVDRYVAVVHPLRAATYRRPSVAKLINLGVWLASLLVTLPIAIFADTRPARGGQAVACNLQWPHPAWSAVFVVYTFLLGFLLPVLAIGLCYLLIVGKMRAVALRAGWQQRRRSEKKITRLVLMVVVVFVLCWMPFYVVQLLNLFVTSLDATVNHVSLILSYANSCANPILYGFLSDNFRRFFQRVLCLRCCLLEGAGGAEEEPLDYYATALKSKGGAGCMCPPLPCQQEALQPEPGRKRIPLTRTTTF

| Ki [1] [nM] | Ki [2] [nM] | Ki [3] [nM] | Ki [4] [nM] | Ki [5] [nM] | Compound |
| --- | --- | --- | --- | --- | --- |
| 192 | 1570 | 413 | 163 | 382 | NCCCC[C@@H]1NC(=O)[C@@H](Cc2c[nH]c3ccccc23)NC(=O)[C@H](Cc2cccnc2)NC(=O)[C@H](NC(=O)[C@@H](N)Cc2ccc3ccccc3c2)CSSC[C@@H](C(=O)N[C@@H](Cc2ccc3ccccc3c2)C(N)=O)NC(=O)CNC1=O |
| 231 | > 1000 | > 1000 | 26 | 535 | CC(C)(C)[C@@H]1NC(=O)[C@H](CCCCN)NC(=O)[C@@H](Cc2c[nH]c3ccccc23)NC(=O)[C@H](Cc2cccnc2)NC(=O)[C@H](NC(=O)[C@@H](N)Cc2ccc(F)cc2)CSSC[C@@H](C(=O)N[C@@H](Cc2ccc3ccccc3c2)C(N)=O)NC1=O (H-[Phe(4-F)][dC][3Pal][dW]K[Tle]C[2Nal]-NH2; disulfide 2-7) |
| 152 | 1040 | 172 | > 1000 | 847 | CC[C@H](C)[C@@H]1NC(=O)[C@H](CCCCN)NC(=O)[C@@H](Cc2c[nH]c3ccccc23)NC(=O)[C@H](Cc2cccnc2)NC(=O)[C@H](NC(=O)[C@@H](N)Cc2ccc3ccccc3c2)CSSC[C@@H](C(=O)N[C@@H](Cc2ccc3ccccc3c2)C(N)=O)NC1=O (H-[2Nal][dC][3Pal][dW]KIC[2Nal]-NH2; disulfide 2-7) |
| 111 | 176 | 525 | 633 | 960 | CC(C)[C@@H]1NC(=O)[C@H](CCCCN)NC(=O)[C@@H](Cc2c[nH]c3ccccc23)NC(=O)[C@H](Cc2cccnc2)NC(=O)[C@H](NC(=O)[C@@H](N)Cc2c(F)c(F)c(F)c(F)c2F)CSSC[C@@H](C(=O)N[C@@H](Cc2c(F)c(F)c(F)c(F)c2F)C(N)=O)NC1=O |
| 397 | > 1000 | 60 | 103 | 734 | CC(C)[C@H]1NC(=O)[C@H](CCCCN)NC(=O)[C@@H](Cc2c[nH]c3ccccc23)NC(=O)[C@H](Cc2c[nH]cn2)NC(=O)C(NC(=O)[C@@H](N)Cc2cccc(F)c2)CSSCC(C(=O)N[C@@H](Cc2cccc(F)c2)C(N)=O)NC1=O (stereo in doubt) |
| 124 | > 1000 | 69 | 637 | 926 | CC(C)[C@H]1NC(=O)[C@H](CCCCN)NC(=O)[C@@H](Cc2c[nH]c3ccccc23)NC(=O)[C@H](Cc2c[nH]cn2)NC(=O)C(NC(=O)[C@@H](N)Cc2c(F)c(F)c(F)c(F)c2F)CSSCC(C(=O)N[C@@H](Cc2c(F)c(F)c(F)c(F)c2F)C(N)=O)NC1=O (stereo in doubt) |
| 93 | – | 34 | 692 | 1380 | CC(C)[C@@H]1NC(=O)[C@H](CCCCN)NC(=O)[C@@H](Cc2c[nH]c3ccccc23)NC(=O)[C@@H](Cc2ccccn2)NC(=O)[C@H](NC(=O)[C@@H](N)Cc2c(F)c(F)c(F)c(F)c2F)CSSC[C@@H](C(=O)N[C@@H](Cc2c(F)c(F)c(F)c(F)c2F)C(N)=O)NC1=O |
| 18 | 436 | 575 | 32 | 48 | CC(C)[C@@H]1NC(=O)[C@H](CCCCN)NC(=O)[C@@H](Cc2c[nH]c3ccccc23)NC(=O)[C@H](Cc2cccnc2)NC(=O)[C@H](NC(=O)[C@@H](N)Cc2ccc(I)cc2)CSSC[C@@H](C(=O)N[C@@H](Cc2ccc(I)cc2)C(N)=O)NC1=O |
| 170 | – | 568 | > 1000 | 918 | CC(C)[C@@H]1NC(=O)[C@H](CCCCN)NC(=O)[C@@H](Cc2c[nH]c3ccccc23)NC(=O)[C@H](Cc2ccccn2)NC(=O)[C@H](NC(=O)[C@@H](N)Cc2c(F)c(F)c(F)c(F)c2F)CSSC[C@@H](C(=O)N[C@@H](Cc2c(F)c(F)c(F)c(F)c2F)C(N)=O)NC1=O |
| – | > 1000 | – | – | – | C[C@@H](O)[C@@H]1NC(=O)[C@H](CCCCN)NC(=O)[C@@H](Cc2c[nH]c3ccccc23)NC(=O)[C@@H](Cc2cccnc2)NC(=O)C(NC(=O)[C@@H](N)Cc2ccc(Cl)cc2)CSSCC(C(=O)N[C@@H](Cc2ccc3ccccc3c2)C(N)=O)NC1=O (stereo in doubt) |
| 108 | – | 1690 | 233 | 204 | C[C@@H](O)[C@@H]1NC(=O)[C@H](CCCCN)NC(=O)[C@@H](Cc2c[nH]c3ccccc23)NC(=O)[C@H](Cc2ccccn2)NC(=O)C(NC(=O)[C@@H](N)Cc2ccc(Cl)cc2)CSSCC(C(=O)N[C@@H](Cc2ccc3ccccc3c2)C(N)=O)NC1=O (stereo in doubt) |
| 175 | – | 238 | 166 | 110 | CC(C)(C)C[C@@H]1NC(=O)[C@H](CCCCN)NC(=O)[C@@H](Cc2c[nH]c3ccccc23)NC(=O)[C@H](Cc2cccnc2)NC(=O)C(NC(=O)[C@@H](N)Cc2ccc(Cl)cc2)CSSCC(C(=O)N[C@@H](Cc2ccc3ccccc3c2)C(N)=O)NC1=O (stereo in doubt) |
